An excerpt weighted towards active compounds, which were near 1.4% of everything screened.
Tb MetRS inh = blocks T. brucei methionyl-tRNA synthetase activity; 0.4% of 360,000 active; purified T. brucei MetRS, ATP depletion, Kinase-Glo luminescence; AID 624268; inhibition, % at 11.9 µM;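 active = inhibition above a per-plate cutoff of the control wells' mean inhibition plus 3 SD, cut at about 5.5% in these data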
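System: purified T. brucei MetRS enzyme / Detection: Kinase-Glo luciferase luminescence reporting remaining unconsumed ATP / Medium: HEPES buffer with MgCl2, KCl, DTT, spermine, BSA, pyrophosphatase / Replication: singlicate, one well per compound / Evaluation: percent inhibition relative to median high and low control wells / Schedule: 2 h aminoacylation at 25 °C after 15 min preincubation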
ATG4B inh = blocks human ATG4B protease cleavage of LC3 substrate | Q9Y4P1 | ATG4B cleavage of LC3-PLA2, NBD-HPC fluorescence, 1 h | inhibition, % at 8.33 µM | 0.51% of 340,000 active | AID 504462; in the data active = inhibition above about 40%
UCH37 inh = inhibitors of human deubiquitinating enzyme UCH37; Q9Y5K5; purified proteasome/UCH37, Ub-AMC cleavage fluorescence; inhibition, % (concentration not given with the values); 0.33% of 330,000 active; AID 588478;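 active = mean inhibition over replicate wells above about 20%, limit read from the data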
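Material: Human UCH37 enzyme supplied as purified proteasome complex | Schedule: 30 min compound-proteasome preincubation then 25 min substrate reaction, room temperature | Detection: AMC fluorescence from Ub-AMC cleavage, excitation 355 nm, emission 460 nm | Benchmarks: Wells without proteasome as full block, compound-free enzyme plus substrate as uninhibited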
Rin1 Abl inh = human Rin1-Abl interaction inhibition; TR-FRET Rin1/Abl binding, biochemical; inhibition, % at 7.35 µM; 0.4% of 360,000 active; in the data active = inhibition above about 5%, passing the limit was not always enough
Target sequence (P00519 whole entry, looked up): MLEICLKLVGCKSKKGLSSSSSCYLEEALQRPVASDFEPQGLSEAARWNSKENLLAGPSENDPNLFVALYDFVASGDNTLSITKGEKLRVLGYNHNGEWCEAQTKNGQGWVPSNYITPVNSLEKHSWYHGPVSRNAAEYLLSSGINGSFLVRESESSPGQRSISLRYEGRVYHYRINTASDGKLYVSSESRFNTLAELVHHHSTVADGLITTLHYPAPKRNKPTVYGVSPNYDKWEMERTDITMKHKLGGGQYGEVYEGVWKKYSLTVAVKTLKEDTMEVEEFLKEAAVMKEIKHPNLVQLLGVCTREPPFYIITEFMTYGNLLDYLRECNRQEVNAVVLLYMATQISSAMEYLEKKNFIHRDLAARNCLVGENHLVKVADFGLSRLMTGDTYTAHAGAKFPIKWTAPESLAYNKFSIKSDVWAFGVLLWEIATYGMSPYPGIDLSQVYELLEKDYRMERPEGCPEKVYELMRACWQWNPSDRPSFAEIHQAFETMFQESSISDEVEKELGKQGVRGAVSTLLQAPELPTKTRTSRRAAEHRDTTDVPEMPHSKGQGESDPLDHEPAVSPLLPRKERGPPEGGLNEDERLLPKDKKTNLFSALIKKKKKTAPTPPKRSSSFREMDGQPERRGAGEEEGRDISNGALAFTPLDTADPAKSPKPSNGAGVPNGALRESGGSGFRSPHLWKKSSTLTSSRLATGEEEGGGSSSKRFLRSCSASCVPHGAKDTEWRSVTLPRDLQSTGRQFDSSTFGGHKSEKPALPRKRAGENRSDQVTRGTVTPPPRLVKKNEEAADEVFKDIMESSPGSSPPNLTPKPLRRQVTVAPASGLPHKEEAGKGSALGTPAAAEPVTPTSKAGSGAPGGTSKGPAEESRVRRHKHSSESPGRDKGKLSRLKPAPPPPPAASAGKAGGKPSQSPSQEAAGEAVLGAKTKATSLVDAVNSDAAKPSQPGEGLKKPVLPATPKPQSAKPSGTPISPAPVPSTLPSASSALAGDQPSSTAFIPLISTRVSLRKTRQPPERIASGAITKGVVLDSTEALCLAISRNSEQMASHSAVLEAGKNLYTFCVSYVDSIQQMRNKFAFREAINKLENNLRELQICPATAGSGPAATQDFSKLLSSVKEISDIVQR
Target sequence (Q13671 whole entry, looked up): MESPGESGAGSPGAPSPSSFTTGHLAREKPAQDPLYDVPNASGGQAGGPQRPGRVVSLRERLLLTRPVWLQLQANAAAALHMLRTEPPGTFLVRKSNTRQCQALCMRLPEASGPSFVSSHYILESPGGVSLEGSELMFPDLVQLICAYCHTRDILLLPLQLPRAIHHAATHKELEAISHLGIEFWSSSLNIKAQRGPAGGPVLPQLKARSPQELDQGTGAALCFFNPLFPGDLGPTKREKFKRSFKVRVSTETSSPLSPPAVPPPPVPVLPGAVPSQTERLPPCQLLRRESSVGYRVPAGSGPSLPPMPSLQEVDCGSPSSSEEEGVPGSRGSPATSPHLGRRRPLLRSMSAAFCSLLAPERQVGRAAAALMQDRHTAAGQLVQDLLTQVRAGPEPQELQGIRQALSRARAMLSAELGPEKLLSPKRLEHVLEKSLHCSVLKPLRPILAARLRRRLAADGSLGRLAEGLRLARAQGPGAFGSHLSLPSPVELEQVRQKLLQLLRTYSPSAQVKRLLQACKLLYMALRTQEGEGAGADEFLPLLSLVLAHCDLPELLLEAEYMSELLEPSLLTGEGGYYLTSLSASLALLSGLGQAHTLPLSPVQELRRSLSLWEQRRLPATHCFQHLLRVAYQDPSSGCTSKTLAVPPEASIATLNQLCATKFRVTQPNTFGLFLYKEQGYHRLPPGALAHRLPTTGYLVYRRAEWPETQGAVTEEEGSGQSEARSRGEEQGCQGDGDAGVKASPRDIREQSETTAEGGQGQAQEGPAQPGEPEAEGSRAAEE
ATG4B conf = confirmation of human ATG4B inhibitors; shares compounds with ATG4B inh; ATG4B protease fluorescent substrate cleavage assay; inhibition, % at 8.33 µM; 92% of 320 active; AID 504757; in the data active = inhibition above about 39%
PLA2 counter = inhibits human PLA2, flagging false ATG4B inhibitors; purified PLA2, NBD-C6-HPC fluorescence, 45 min; 66% of 1,600 active; shares compounds with ATG4B inh; inhibition, % at 8.33 µM; in the data active = inhibition above about 50%
Each line names hits and unclear results; the compound was inactive in the other large screens (follow-up assays come after a bar, where shown).

CC1=C(C(=O)N2CCCCCC2)CC(CC(=O)NC2CCCCC2)C(=O)N1Cc1ccc(C(C)(C)C)cc1 (stereo not given)	none (no result: ATG4B inh, UCH37 inh)
Oc1ccc(C2C(c3ccccc3)=NN=C(c3ccccc3F)N2O)c(O)c1 (stereo not given)	ATG4B inh 63 | PLA2 counter 84
Cc1cc(NN=Cc2ccccc2Cl)nc(NCc2ccccc2)n1	none (no result: Tb MetRS inh, ATG4B inh, Rin1 Abl inh)
COc1ccc2c(c1)C(=O)CC(c1ccccc1F)O2 (stereo not given)	none
COc1cc(/C=C2/C(=O)NN(c3cccc(F)c3)C2=O)ccc1OC(=O)c1ccco1	none
COc1cccc(C(=O)Nc2cccc3cccnc23)c1OC	none
CCOC(=O)/C(C#N)=C1/C=CN(c2ccc(C)cc2)C=N1	none
CN1C(=O)C(C)(C)c2cc(S(=O)(=O)N3CCCCCC3)ccc21	none
O=C(CCc1ccccc1)NCC(=O)NN=Cc1ccc(O)cc1O	none (no result: Tb MetRS inh, ATG4B inh, Rin1 Abl inh)
CCc1nc(N2CCCCC2C)c2oc3ccccc3c2n1 (stereo not given)	ATG4B inh 45 | PLA2 counter 56
N=C1/C(=C\c2ccc(OC(=O)c3ccccc3Cl)cc2)C(=O)N=C2SC(N3CCOCC3)=NN12	ATG4B inh 58 | PLA2 counter 52
Cc1cc(N/N=C/c2ccc(Cl)cc2Cl)nc(NCc2ccccc2)n1	ATG4B inh 85 (no result: UCH37 inh) | PLA2 counter 88
Cc1nc2c(C(=O)NCCc3ccccc3Cl)c[nH]n2c(=O)c1Cl	ATG4B inh 43 | PLA2 counter 57
CC1=CC(C)(C)N(S(=O)(=O)c2ccc(C)cc2)c2ccc(C)cc21	none
O=C(Nc1sc2c(c1C(=O)O)CCCC2)c1cccc(Cl)c1	ATG4B inh 42 | PLA2 counter 51
Oc1ccc(C2C(c3ccccc3)=NN=C(c3ccc(Cl)cc3)N2O)c(O)c1 (stereo not given)	ATG4B inh 60 | PLA2 counter 76
Cc1cc(C)c2oc(C(=O)Nc3nnc(C(C)C)s3)cc(=O)c2c1	none
CCSc1nc2sc3c(c2c(=O)n1CC)CCC3	none
CC(C)COC(=O)c1ccc(N2C(=O)c3ccccc3C2=O)cc1	ATG4B inh 45 | ATG4B conf 67 | PLA2 counter inactive
CC(C)(C)c1ccc(C(=O)OCC(=O)Nc2sc3c(c2C#N)CCC3)cc1	none
Cc1cc(C(=O)COC(=O)c2ccc[nH]c2=O)c(C)n1-c1ccccc1F	none
COc1ccc(C2N(C(=O)N3CCOCC3)CCN2S(=O)(=O)c2ccc(C)cc2)cc1 (stereo not given)	none
O=C(NCN1C(=O)C2C3C=CC(C3)C2C1=O)Nc1ccccn1 (stereo not given)	none
O=C(COC(=O)c1ccc(Cl)nc1)NCc1ccc(F)cc1	none
CN(Cc1ccccc1)S(=O)(=O)c1ccc(NC(=S)NC(=O)C2CCCC2)cc1	ATG4B inh 50 | PLA2 counter inactive
Cc1cc2cc(CNC(=O)Nc3cccc(Cl)c3)ccc2n1C	none
CC1CCc2sc(C(=O)N3CCC(C(N)=O)CC3)cc2C1 (stereo not given)	ATG4B inh 43 | ATG4B conf 66 | PLA2 counter inactive
CC(C)(C)c1ccc(C(=O)NNC(=S)NCc2ccco2)cc1	none
CCc1nc(N2CCCC(C)C2)c2oc3ccccc3c2n1 (stereo not given)	ATG4B inh 43 | PLA2 counter 52
O=C(C1=COCCO1)N(Cc1nnc(-c2ccc(Cl)cc2)o1)C1CC1	none
S=C(NCCCN1CCOCC1)Nc1ccc(-c2nc3ccccc3[nH]2)cc1	none
O=C(Nc1nc2cc3c(cc2s1)OCO3)C1CC1	none
Cc1ccc(-c2nnc(Nc3ccc(CC(N)=O)cc3)c3ccccc23)cc1S(=O)(=O)NCCO	ATG4B inh 84 | PLA2 counter 87
Cc1ccc(-c2nc(-c3cccnc3)sc2CC(=O)Nc2ccc3nc(C)sc3c2)cc1	ATG4B inh 45 | PLA2 counter inactive
CCCCCCOc1ccc(N2C(=O)CC(S/C(N)=N/N=C(\C)c3cccs3)C2=O)cc1 (stereo not given)	ATG4B inh 49 (no result: UCH37 inh) | ATG4B conf 61 | PLA2 counter inactive
Cc1ccc(/C=N/Nc2cc(C)nc(NCc3ccccc3)n2)cc1	ATG4B inh 64 (no result: UCH37 inh) | PLA2 counter 77
Cc1cc(C)cc(C(=O)N2CCN(Cc3ccc4c(c3)OCO4)CC2)c1	none
N#C/C(=C\c1ccccc1[N+](=O)[O-])c1nc(C2CC2)cs1	ATG4B inh 48 | PLA2 counter 63
COc1cc(C=NNC(=O)CNc2n[nH]c(=O)[nH]c2=O)ccc1OCc1ccccc1	none (no result: Tb MetRS inh, ATG4B inh, Rin1 Abl inh)
CCOc1ccccc1NC(=O)c1cc(C(=O)c2cc(Br)ccc2O)coc1=N	ATG4B inh 56 | PLA2 counter 57
Cc1c(C)c(C)c(CO/N=C/c2cccs2)c(C)c1C	ATG4B inh 60 (no result: UCH37 inh) | ATG4B conf 66 | PLA2 counter inactive
O=C(O)COc1ccc(-c2nc(-c3ccccc3)c(-c3ccccc3)[nH]2)cc1	ATG4B inh 48 | PLA2 counter 59
CCc1nc(N2CCCCC2)c2oc3ccccc3c2n1	ATG4B inh 53 | PLA2 counter 61
O=C(CSc1nnc2c(n1)[nH]c1ccc(F)cc12)Nc1ccccc1F	none
Cn1c(SCC(=O)NN=C/C=C\c2ccccc2[N+](=O)[O-])nc2ccccc21	none (no result: Tb MetRS inh, ATG4B inh, Rin1 Abl inh)
CC(C)CCn1c2ccccc2c2cc(CC(N)=O)ccc21	ATG4B inh 68 | PLA2 counter 77
O=c1cc(-c2ccccc2Cl)oc2c(NS(=O)(=O)c3cccs3)ccc(O)c12	ATG4B inh 57 | PLA2 counter 74
COc1ccc(C2=NOC(Cn3nc(C(=O)NCc4cccc(C(F)(F)F)c4)cc3-c3ccccc3)C2)cc1 (stereo not given)	ATG4B inh 67 | PLA2 counter 82
Cc1ccc2cc(CN(CC3CCCO3)C(=S)NCc3ccco3)c(=O)[nH]c2c1 (stereo not given)	none
CC(=O)Nc1ccc(S(=O)(=O)Nc2nc3ccccc3nc2Nc2ccc3ccccc3c2)cc1	ATG4B inh 48 | PLA2 counter 58
CC1CC(=O)N(CC(=O)Nc2ccc(F)cc2)c2ccccc2S1(=O)=O (stereo not given)	none
O=C(Nc1c(F)cccc1F)c1ccc2c(c1)CCN2S(=O)(=O)c1ccccc1	ATG4B inh 69 | PLA2 counter 69
CCCCOc1ccc(-c2cc(C(=O)NNC(=S)NCC)c3ccccc3n2)cc1	ATG4B inh 47 | PLA2 counter 58
O=C(Cn1nnc(-c2ccc(S(=O)(=O)N3CCCC3)cc2)n1)Nc1ccccc1-n1cccc1	ATG4B inh 54 | PLA2 counter 62
COc1cc(OC)cc(-c2nnc(SCc3c(F)cccc3Cl)o2)c1	ATG4B inh 59 | PLA2 counter 58
COc1ccccc1C(=O)Oc1ccc2ccc(=O)oc2c1	none
COc1cc(NC(=O)c2sc3ncn(CC(=O)N4CCCC(C)C4)c(=O)c3c2C)cc(OC)c1OC (stereo not given)	none

Screening data: PubChem BioAssay, several laboratories
